Results on 6 compounds are retold here after ChEMBL document CHEMBL1147384, “Cytotoxic diterpenoids from the brown alga Dilophus ligulatus” (1993).

Holding throughout (format): functional
Holding throughout (details): read-out: ED50 (the source's name)

Assay [1] is described as follows: Cytotoxicity against human NSCLC-N6 cells. Put shortly: (§1)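 Run under the lab's standard cytotoxicity protocols with mercaptopurine as the positive standard. Activity is given as ED50 in μg/ml. Cells were human nasopharynx carcinoma KB, human lung carcinoma NSCLC-N6, murine leukemia P-388, and P-388/DOX, a P-388 line expressing the multidrug-resistance (mdr) gene.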

Assay [2] relates to P388. The assay is described as follows: Cytotoxicity against mouse P388 cells. The essentials:
as §1

Assay [3] concerns KB. The assay is described as follows: Cytotoxicity against human KB cells. Put shortly:
as §1

In assay [4] the test system is P388. The assay is described as follows: Cytotoxicity against mouse doxorubicin-resistant P388 cells. Put shortly:
as §1

Values after ≈ are worked out from the molar mass of the structure shown.

In the case of `CC(=O)O[C@H]1C[C@H](C)[C@H]2C[C@H]2C2=C(COC2=O)[C@H]1[C@H](C)CCC=C(C)C` [ACETOXYCRENULIDE], the EC50 in assay [1], in assay [2], in assay [3] and in assay [4] was above 10 µg/mL in each case.

As to `CC(=O)O[C@@H]1C(=O)C2C1CC/C=C(\C)CC[C@@H]2[C@H](C)CCC=C(C)C` (some centres undefined) [ACETYLCORIACENONE], the EC50 in assay [1] is 5.4 µg/mL (≈ 15.6 µM); in assay [2] it was 4.4 µg/mL (≈ 12.7 µM); in assay [3], above 10 µg/mL; in assay [4] it was above 10 µg/mL.

On to `CC(=O)O/C=C1/CC/C=C(\C)C[C@@H]2OC(=O)[C@H]1[C@H]2[C@@H](C)CCC=C(C)C` [DILOPHOLIDE], for which the EC50 in assay [1] is 3.3 µg/mL (≈ 9.15 µM); in assay [2], 0.5 µg/mL (≈ 1.39 µM); in assay [3], 1.5 µg/mL (≈ 4.16 µM); in assay [4], 12 µg/mL (≈ 33.3 µM).

For the compound `CC(=O)OC[C@H]1/C(C=O)=C\C/C=C(\C)C[C@H](O)[C@@H]1[C@@H](C)CCC=C(C)C` [HYDROXYACETYLDICTYOLAL], the EC50 in assay [1] is 10 µg/mL (≈ 27.6 µM); in assay [2], 3.9 µg/mL (≈ 10.8 µM); in assay [3] it was 2.1 µg/mL (≈ 5.79 µM); in assay [4], 9.3 µg/mL (≈ 25.7 µM).

On to `CC(=O)O[C@H]1C(=O)C2C1CC/C=C(\C)CC[C@@H]2[C@H](C)CCC=C(C)C` (some centres undefined) [ISOACETYLCORIACENONE], for which the EC50 was 6.82 µg/mL (≈ 19.7 µM) in assay [1], 6 µg/mL (≈ 17.3 µM) in assay [2], above 10 µg/mL in assay [3] and above 10 µg/mL in assay [4].

As to `Sc1ncnc2nc[nH]c12` [MERCAPTOPURINE ANHYDROUS], the EC50 is 0.76 µg/mL (≈ 4.99 µM) in assay [1], 0.7 µg/mL (≈ 4.6 µM) in assay [2], 0.54 µg/mL (≈ 3.55 µM) in assay [3] and 0.25 µg/mL (≈ 1.64 µM) in assay [4].
